Measurements from PMC4738094 (Bioorganic & medicinal chemistry, 2015).
“Also recorded” adds a separate entry of the source.

Assays:
[1] = tested on: Neuro-2A neuroblastoma cells; assay: MTT cell viability assay under Aβ-induced cytotoxicity; type: cell-based, Murine; conditions: Neuro-2A cells exposed to Aβ
Procedure, shortened: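 Neuro-2A cells grown in DMEM with 10% FBS and penicillin-streptomycin at 37°C, 5% CO2. Cells briefly trypsinised, seeded at 2,000–4,000 cells/mL, and rested 6 h. Aβ25–35 (from 833 µM solution), test compound (from 250 µM solution) and MTT were added together for 6 h. Extraction buffer (acetic acid/SDS in DMF/water, pH 4.7) was then added, with 6 h shaking in the dark at 37°C. A570 was expressed relative to an Aβ-free control.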

[2] = ref [74]; cited from earlier work
XO = conditions: cited from earlier work

Compound	protection of cells against Aβ/ROS-induced stress (in words) [1]	further results
O=C(/C=C/c1ccc(O)c(O)c1)c1cccc(O)c1 [Compound 8, (E)-3-(3,4-dihydroxyphenyl)-1-(3-hydroxyphenyl)prop-2-en-1-one]	only modest protection	
O=C(/C=C/c1ccc(O)c(O)c1)c1cc(O)cc(O)c1 [Compound 14, (E)-3-(3,4-dihydroxyphenyl)-1-(3,5-dihydroxyphenyl)prop-2-en-1-one]	increased cell viability at a modest but noticeable level	
Oc1ccc(O)cc1 [hydroquinone]		standard reduction potential [2]: 459 mV
O=C(/C=C/c1ccc(O)c(O)c1)c1ccc(O)c(O)c1O [Compound 18, (E)-3-(3,4-dihydroxyphenyl)-1-(2,3,4-trihydroxyphenyl)prop-2-en-1-one]	best level of protection	
O=C(/C=C/c1ccc(O)c(O)c1O)c1ccc(O)c(O)c1O [Compound 20, (E)-1,3-bis(2,3,4-trihydroxyphenyl)prop-2-en-1-one]	best level of protection	
Oc1ccccc1O [catechol]		standard reduction potential [2]: 530 mV
Cc1nc(-c2ccc(OCC(C)C)c(C#N)c2)sc1C(=O)O [febuxostat]		potency (XO inhibition) (XO; ref [16]): subnanomolar range
O=C(/C=C/c1cc(O)ccc1O)c1ccc(O)c(O)c1 [Compound 17, (E)-3-(2,5-dihydroxyphenyl)-1-(3,4-dihydroxyphenyl)prop-2-en-1-one]	best level of protection	
Oc1cccc(O)c1 [resorcinol]		standard reduction potential [2]: 720 mV
O=C(/C=C/c1ccc(O)c(O)c1)c1ccc(O)cc1 [Compound 9, (E)-3-(3,4-dihydroxyphenyl)-1-(4-hydroxyphenyl)prop-2-en-1-one]	increased cell viability at a modest but noticeable level	
O=C(/C=C/c1cccc(O)c1)c1ccc(O)cc1O [Compound 10, (E)-1-(2,4-dihydroxyphenyl)-3-(3-hydroxyphenyl)prop-2-en-1-one]	poor rescue compound	
O=C(/C=C/c1cccc(O)c1O)c1ccc(O)c(O)c1 [Compound 16, (E)-3-(2,3-dihydroxyphenyl)-1-(3,4-dihydroxyphenyl)prop-2-en-1-one]	increased cell viability at a modest but noticeable level	
O=C(/C=C/c1ccc(O)c(O)c1)c1cc(O)ccc1O [Compound 12, (E)-1-(2,5-dihydroxyphenyl)-3-(3,4-dihydroxyphenyl)prop-2-en-1-one]	good rescue properties; also recorded: increased cell viability at a modest but noticeable level	
Oc1ncnc2[nH]ncc12 [Allopurinol]		IC50 (XO; read-out: IC50 (XO inhibition), ref [6]): 0.2 to 50 µM
O=C(/C=C/c1ccc(O)c(O)c1)c1ccc(O)c(O)c1 [Compound 13, (E)-1,3-bis(3,4-dihydroxyphenyl)prop-2-en-1-one]	increased cell viability at a modest but noticeable level	
O=C(/C=C/c1ccc(O)c(O)c1)c1c(O)cccc1O [Compound 11, (E)-1-(2,6-dihydroxyphenyl)-3-(3,4-dihydroxyphenyl)prop-2-en-1-one]	increased cell viability at a modest but noticeable level	
O=C(/C=C/c1ccc(O)c(O)c1)c1ccc(O)cc1O [Compound 15, (E)-1-(2,4-dihydroxyphenyl)-3-(3,4-dihydroxyphenyl)prop-2-en-1-one]	best level of protection	
O=C(/C=C/c1ccc(O)c(O)c1O)c1ccc(O)c(O)c1 [Compound 19, (E)-1-(3,4-dihydroxyphenyl)-3-(2,3,4-trihydroxyphenyl)prop-2-en-1-one]	increased cell viability at a modest but noticeable level	
